{"source": "ChEMBL document CHEMBL1649231", "about": "“In vitro activities of panduratin A against clinical Staphylococcus strains” (2009)", "type_in_all_cases": "functional", "key": {"Staphylococcus aureus [1]": {"test_system": "Staphylococcus aureus", "test": "Antimicrobial activity against methicillin-resistant Staphylococcus aureus after 24 hrs by broth microdilution method", "outline": "(§1)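 Clinical isolates came from blood, body fluids, genital secretions, pus or sputum, identified conventionally or by Vitek. MICs were run by CLSI M7-A6 broth microdilution in Mueller-Hinton broth with 5 × 10^5 CFU/ml inoculum. Agents were twofold serially diluted, starting from 10% DMSO. Drug-free and uninoculated controls were included. Plates were incubated aerobically at 37°C for 24 h; MIC is the lowest concentration giving no visible growth.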"}, "Staphylococcus aureus [2]": {"test_system": "Staphylococcus aureus", "test": "Antimicrobial activity against methicillin-susceptible Staphylococcus aureus after 24 hrs by broth microdilution method", "outline": "as §1"}, "Staphylococcus simulans [3]": {"test_system": "Staphylococcus simulans", "test": "Antimicrobial activity against methicillin-resistant coagulase-negative Staphylococcus simulans after 24 hrs by broth microdilution method", "outline": "as §1"}, "[4]": {"test_system": "Staphylococcus haemolyticus", "test": "Bactericidal activity against methicillin-resistant coagulase-negative Staphylococcus haemolyticus after 24 hrs by plate counting method"}, "[5]": {"test_system": "Staphylococcus haemolyticus", "test": "Antimicrobial activity against methicillin-resistant coagulase-negative Staphylococcus haemolyticus after 24 hrs by broth microdilution method", "outline": "as §1"}, "[6]": {"test_system": "Staphylococcus epidermidis", "test": "Bactericidal activity against methicillin-resistant coagulase-negative Staphylococcus epidermidis after 24 hrs by plate counting method"}, "[7]": {"test_system": "Staphylococcus epidermidis", "test": "Antimicrobial activity against methicillin-resistant coagulase-negative Staphylococcus epidermidis after 24 hrs by broth microdilution method", "outline": "as §1"}, "Staphylococcus hominis [8]": {"test_system": "Staphylococcus hominis", "test": "Bactericidal activity against methicillin-resistant coagulase-negative Staphylococcus hominis after 24 hrs by plate counting method"}, "Staphylococcus aureus [9]": {"test_system": "Staphylococcus aureus", "test": "Bactericidal activity against methicillin-susceptible Staphylococcus aureus after 24 hrs by plate counting method", "outline": "(§2)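 Clinical staphylococcal isolates from patient body fluids, blood, genital secretions, pus or sputum; species by conventional methods or Vitek. Twofold dilutions in Mueller-Hinton broth, inoculum 5 × 10^5 CFU/ml, 37°C aerobic 24 h (CLSI M7-A6 microdilution). About 100 μl from each well without visible growth spread on MHA; 37°C 24 h. MBC = lowest concentration giving no growth on agar.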"}, "Staphylococcus hominis [10]": {"test_system": "Staphylococcus hominis", "test": "Antimicrobial activity against methicillin-resistant coagulase-negative Staphylococcus hominis after 24 hrs by broth microdilution method", "outline": "as §1"}, "Staphylococcus aureus [11]": {"test_system": "Staphylococcus aureus", "test": "Bactericidal activity against methicillin-resistant Staphylococcus aureus after 24 hrs by plate counting method", "conditions": "Staphylococcus aureus, 24 h"}, "Staphylococcus simulans [12]": {"test_system": "Staphylococcus simulans", "test": "Bactericidal activity against methicillin-resistant coagulase-negative Staphylococcus simulans after 24 hrs by plate counting method", "outline": "as §2"}, "Mammaliicoccus sciuri [13]": {"test_system": "Mammaliicoccus sciuri", "test": "Antimicrobial activity against methicillin-resistant coagulase-negative Staphylococcus sciuri after 24 hrs by broth microdilution method", "outline": "as §1"}, "Mammaliicoccus sciuri [14]": {"test_system": "Mammaliicoccus sciuri", "test": "Bactericidal activity against methicillin-resistant coagulase-negative Staphylococcus sciuri after 24 hrs by plate counting method", "outline": "as §2"}, "Staphylococcus hominis [15]": {"test_system": "Staphylococcus hominis", "test": "Antimicrobial activity against methicillin-susceptible coagulase-negative Staphylococcus hominis after 24 hrs by broth microdilution method", "outline": "as §1"}, "Staphylococcus hominis [16]": {"test_system": "Staphylococcus hominis", "test": "Bactericidal activity against methicillin-susceptible coagulase-negative Staphylococcus hominis after 24 hrs by plate counting method", "outline": "as §2"}, "[17]": {"test_system": "Staphylococcus epidermidis", "test": "Antimicrobial activity against methicillin-susceptible coagulase-negative Staphylococcus epidermidis after 24 hrs by broth microdilution method", "outline": "as §1"}, "[18]": {"test_system": "Staphylococcus epidermidis", "test": "Bactericidal activity against methicillin-susceptible coagulase-negative Staphylococcus epidermidis after 24 hrs by plate counting method", "outline": "as §2"}, "[19]": {"test_system": "Staphylococcus haemolyticus", "test": "Antimicrobial activity against methicillin-susceptible coagulase-negative Staphylococcus haemolyticus after 24 hrs by broth microdilution method", "outline": "as §1"}, "[20]": {"test_system": "Staphylococcus haemolyticus", "test": "Bactericidal activity against methicillin-susceptible coagulase-negative Staphylococcus haemolyticus after 24 hrs by plate counting method", "outline": "as §2"}, "Staphylococcus simulans [21]": {"test_system": "Staphylococcus simulans", "test": "Antimicrobial activity against methicillin-susceptible coagulase-negative Staphylococcus simulans after 24 hrs by broth microdilution method", "outline": "as §1"}, "Staphylococcus simulans [22]": {"test_system": "Staphylococcus simulans", "test": "Bactericidal activity against methicillin-susceptible coagulase-negative Staphylococcus simulans after 24 hrs by plate counting method", "outline": "as §2"}, "Mammaliicoccus sciuri [23]": {"test_system": "Mammaliicoccus sciuri", "test": "Antimicrobial activity against methicillin-susceptible coagulase-negative Staphylococcus sciuri after 24 hrs by broth microdilution method", "outline": "as §1"}, "Mammaliicoccus sciuri [24]": {"test_system": "Mammaliicoccus sciuri", "test": "Bactericidal activity against methicillin-susceptible coagulase-negative Staphylococcus sciuri after 24 hrs by plate counting method", "outline": "as §2"}, "Porphyromonas gingivalis [25]": {"test_system": "Porphyromonas gingivalis", "test": "Antimicrobial activity against Porphyromonas gingivalis"}, "Streptococcus mutans [26]": {"test_system": "Streptococcus mutans", "test": "Antimicrobial activity against Streptococcus mutans"}, "Hoylesella loescheii [27]": {"test_system": "Hoylesella loescheii", "test": "Antimicrobial activity against Prevotella loescheii"}, "Prevotella intermedia [28]": {"test_system": "Prevotella intermedia", "test": "Antimicrobial activity against Prevotella intermedia"}, "Cutibacterium acnes [29]": {"test_system": "Cutibacterium acnes", "test": "Antimicrobial activity against Propionibacterium acnes"}, "Porphyromonas gingivalis [30]": {"test_system": "Porphyromonas gingivalis", "test": "Bactericidal activity against Porphyromonas gingivalis"}, "Streptococcus mutans [31]": {"test_system": "Streptococcus mutans", "test": "Bactericidal activity against Streptococcus mutans"}, "Hoylesella loescheii [32]": {"test_system": "Hoylesella loescheii", "test": "Bactericidal activity against Prevotella loescheii"}, "Prevotella intermedia [33]": {"test_system": "Prevotella intermedia", "test": "Bactericidal activity against Prevotella intermedia"}, "Cutibacterium acnes [34]": {"test_system": "Cutibacterium acnes", "test": "Bactericidal activity against Propionibacterium acnes"}, "[35]": {"conditions": "Staphylococcus haemolyticus, 24 h"}, "[36]": {"conditions": "Staphylococcus epidermidis, 24 h"}}, "data": [{"smiles": "COc1cc(O)c(C(=O)[C@@H]2[C@H](CC=C(C)C)C(C)=CC[C@H]2c2ccccc2)c(O)c1", "note": "[PANDURATIN A]", "values": [{"measurement": "MIC", "setting": "Staphylococcus aureus [1]", "value": 0.5, "unit": "µg/mL"}, {"measurement": "MIC50", "setting": "Staphylococcus aureus [1]", "value": 0.5, "unit": "µg/mL"}, {"measurement": "MIC90", "setting": "Staphylococcus aureus [1]", "value": 1, "unit": "µg/mL"}, {"measurement": "MIC", "setting": "Staphylococcus aureus [2]", "value": 0.5, "unit": "µg/mL"}, {"measurement": "MIC50", "setting": "Staphylococcus aureus [2]", "value": 0.5, "unit": "µg/mL"}, {"measurement": "MIC90", "setting": "Staphylococcus aureus [2]", "value": 1, "unit": "µg/mL"}, {"measurement": "MIC50", "setting": "Staphylococcus simulans [3]", "value": 0.25, "unit": "µg/mL"}, {"measurement": "MIC90", "setting": "Staphylococcus simulans [3]", "value": 1, "unit": "µg/mL"}, {"measurement": "MBC50", "setting": "[4]", "value": 2, "unit": "µg/mL"}, {"measurement": "MBC", "setting": "[4]; [35]", "value": 1, "unit": "µg/mL"}, {"measurement": "MIC50", "setting": "[5]", "value": 0.25, "unit": "µg/mL"}, {"measurement": "MIC90", "setting": "[5]", "value": 1, "unit": "µg/mL"}, {"measurement": "MBC50", "setting": "[6]", "value": 2, "unit": "µg/mL"}, {"measurement": "MBC", "setting": "[6]; [36]", "value": 1, "unit": "µg/mL"}, {"measurement": "MIC50", "setting": "[7]", "value": 0.25, "unit": "µg/mL"}, {"measurement": "MIC90", "setting": "[7]", "value": 1, "unit": "µg/mL"}, {"measurement": "MBC50", "setting": "Staphylococcus hominis [8]", "value": 2, "unit": "µg/mL"}, {"measurement": "MBC", "setting": "Staphylococcus hominis [8]; Staphylococcus hominis, 24 h", "value": 1, "unit": "µg/mL"}, {"measurement": "MBC50", "setting": "Staphylococcus aureus [9]", "value": 2, "unit": "µg/mL"}, {"measurement": "MBC90", "setting": "Staphylococcus aureus [9]", "value": 4, "unit": "µg/mL"}, {"measurement": "MBC", "setting": "Staphylococcus aureus [9]; Staphylococcus aureus, 24 h", "value": 1, "unit": "µg/mL"}, {"measurement": "MIC50", "setting": "Staphylococcus hominis [10]", "value": 0.25, "unit": "µg/mL"}, {"measurement": "MIC90", "setting": "Staphylococcus hominis [10]", "value": 1, "unit": "µg/mL"}, {"measurement": "MBC", "setting": "Staphylococcus aureus [11]", "value": 2, "unit": "µg/mL"}, {"measurement": "MBC50", "setting": "Staphylococcus simulans [12]", "value": 2, "unit": "µg/mL"}, {"measurement": "MBC", "setting": "Staphylococcus simulans [12]; Staphylococcus simulans, 24 h", "value": 1, "unit": "µg/mL"}, {"measurement": "MIC50", "setting": "Mammaliicoccus sciuri [13]", "value": 0.25, "unit": "µg/mL"}, {"measurement": "MIC90", "setting": "Mammaliicoccus sciuri [13]", "value": 1, "unit": "µg/mL"}, {"measurement": "MBC50", "setting": "Mammaliicoccus sciuri [14]", "value": 2, "unit": "µg/mL"}, {"measurement": "MBC", "setting": "Mammaliicoccus sciuri [14]; Mammaliicoccus sciuri, 24 h", "value": 1, "unit": "µg/mL"}, {"measurement": "MIC50", "setting": "Staphylococcus hominis [15]", "value": 0.5, "unit": "µg/mL"}, {"measurement": "MIC90", "setting": "Staphylococcus hominis [15]", "value": 1, "unit": "µg/mL"}, {"measurement": "MBC50", "setting": "Staphylococcus hominis [16]", "value": 1, "unit": "µg/mL"}, {"measurement": "MBC90", "setting": "Staphylococcus hominis [16]", "value": 4, "unit": "µg/mL"}, {"measurement": "MBC", "setting": "Staphylococcus hominis [16]; Staphylococcus hominis, 24 h", "value": 0.125, "unit": "µg/mL"}, {"measurement": "MIC50", "setting": "[17]", "value": 0.5, "unit": "µg/mL"}, {"measurement": "MIC90", "setting": "[17]", "value": 1, "unit": "µg/mL"}, {"measurement": "MBC50", "setting": "[18]", "value": 1, "unit": "µg/mL"}, {"measurement": "MBC90", "setting": "[18]", "value": 4, "unit": "µg/mL"}, {"measurement": "MBC", "setting": "[18]; [36]", "value": 0.125, "unit": "µg/mL"}, {"measurement": "MIC50", "setting": "[19]", "value": 0.5, "unit": "µg/mL"}, {"measurement": "MIC90", "setting": "[19]", "value": 1, "unit": "µg/mL"}, {"measurement": "MBC50", "setting": "[20]", "value": 1, "unit": "µg/mL"}, {"measurement": "MBC90", "setting": "[20]", "value": 4, "unit": "µg/mL"}, {"measurement": "MBC", "setting": "[20]; [35]", "value": 0.125, "unit": "µg/mL"}, {"measurement": "MIC50", "setting": "Staphylococcus simulans [21]", "value": 0.5, "unit": "µg/mL"}, {"measurement": "MIC90", "setting": "Staphylococcus simulans [21]", "value": 1, "unit": "µg/mL"}, {"measurement": "MBC50", "setting": "Staphylococcus simulans [22]", "value": 1, "unit": "µg/mL"}, {"measurement": "MBC90", "setting": "Staphylococcus simulans [22]", "value": 4, "unit": "µg/mL"}, {"measurement": "MBC", "setting": "Staphylococcus simulans [22]; Staphylococcus simulans, 24 h", "value": 0.125, "unit": "µg/mL"}, {"measurement": "MIC50", "setting": "Mammaliicoccus sciuri [23]", "value": 0.5, "unit": "µg/mL"}, {"measurement": "MIC90", "setting": "Mammaliicoccus sciuri [23]", "value": 1, "unit": "µg/mL"}, {"measurement": "MBC50", "setting": "Mammaliicoccus sciuri [24]", "value": 1, "unit": "µg/mL"}, {"measurement": "MBC90", "setting": "Mammaliicoccus sciuri [24]", "value": 4, "unit": "µg/mL"}, {"measurement": "MBC", "setting": "Mammaliicoccus sciuri [24]; Mammaliicoccus sciuri, 24 h", "value": 0.125, "unit": "µg/mL"}, {"measurement": "MIC", "setting": "Porphyromonas gingivalis [25]", "value": 4, "unit": "µg/mL"}, {"measurement": "MIC", "setting": "Streptococcus mutans [26]", "value": 4, "unit": "µg/mL"}, {"measurement": "MIC", "setting": "Hoylesella loescheii [27]", "value": 4, "unit": "µg/mL"}, {"measurement": "MIC", "setting": "Prevotella intermedia [28]", "value": 2, "unit": "µg/mL"}, {"measurement": "MIC", "setting": "Cutibacterium acnes [29]", "value": 2, "unit": "µg/mL"}, {"measurement": "MBC", "setting": "Porphyromonas gingivalis [30]", "value": 8, "unit": "µg/mL"}, {"measurement": "MBC", "setting": "Streptococcus mutans [31]", "value": 8, "unit": "µg/mL"}, {"measurement": "MBC", "setting": "Hoylesella loescheii [32]", "value": 8, "unit": "µg/mL"}, {"measurement": "MBC", "setting": "Prevotella intermedia [33]", "value": 4, "unit": "µg/mL"}, {"measurement": "MBC", "setting": "Cutibacterium acnes [34]", "value": 4, "unit": "µg/mL"}]}]}
